According to ChEMBL document CHEMBL5058577, “EUbOPEN Chemogenomics Library 2 (Multiplex)” (2022):

Tested on: Fibroblast
Assay: Multiplex assay against human fibroblast
Type: toxicity, cell-based
Procedure, shortened: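 Hoechst33342, BioTracker Green Microtubule Cytoskeleton Dye, MitoTracker Red and Annexin V Alexa Fluor 680 were added to live cells at seeding, and imaging on a CQ1 microscope at 37°C and 5% CO2 followed compound addition. Gating by CellPathfinder machine learning separated cells into Hoechst high-intensity objects or normal cells, then normal cells into healthy, pyknosed or fragmented nuclei, then pyknosed cells into mitotic or apoptotic. Per cents of healthy-nucleus cells are reported for the tubulin, mitochondrial-mass and membrane-permeability phenotypes.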

[1] = 12 h, 1 µM, compound concentration 1 uM, replicate 1
[2] = 12 h, 1 µM, compound concentration 1 uM, replicate 2
[3] = 12 h, 10 µM, compound concentration 10 uM, replicate 1
[4] = 12 h, 10 µM, compound concentration 10 uM, replicate 2
[5] = 24 h, 1 µM, compound concentration 1 uM, replicate 1
[6] = 24 h, 1 µM, compound concentration 1 uM, replicate 2
[7] = 24 h, 10 µM, compound concentration 10 uM, replicate 1
[8] = 24 h, 10 µM, compound concentration 10 uM, replicate 2
[9] = 48 h, 1 µM, compound concentration 1 uM, replicate 1
[10] = 48 h, 1 µM, compound concentration 1 uM, replicate 2
[11] = 48 h, 10 µM, compound concentration 10 uM, replicate 1
[12] = 48 h, 10 µM, compound concentration 10 uM, replicate 2

CC(=O)NCCc1c(Cc2ccccc2)[nH]c2ccccc12 [LUZINDOLE]
Population Apoptotic (%) [1]: 41% | Population Fragmented Nuclei (%) [1]: 15% | Population Healthy Nuclei (%) [1]: 65% | Population Hoechst High Intensity Objects (%) [1]: 1% | Population Membrane Permeable-Phenotype (%) [1]: 2% | Population Mitochondria Different-Phenotype (%) [1]: 7% | Population Mitotic Cells (%) [1]: 58% | Population Normal (%) [1]: 98% | Population Pyknosed Nuclei (%) [1]: 18% | Population Tubulin-Different-Phenotype (%) [1]: 30% | Total Cell Count [1]: 129 | Population Apoptotic (%) [2]: 40% | Population Fragmented Nuclei (%) [2]: 25% | Population Healthy Nuclei (%) [2]: 39% | Population Hoechst High Intensity Objects (%) [2]: 4% | Population Membrane Permeable-Phenotype (%) [2]: 9% | Population Mitochondria Different-Phenotype (%) [2]: 11% | Population Mitotic Cells (%) [2]: 59% | Population Normal (%) [2]: 95% | Population Pyknosed Nuclei (%) [2]: 34% | Population Tubulin-Different-Phenotype (%) [2]: 50% | Total Cell Count [2]: 134 | Population Apoptotic (%) [3]: 19% | Population Fragmented Nuclei (%) [3]: 15% | Population Healthy Nuclei (%) [3]: 69% | Population Hoechst High Intensity Objects (%) [3]: 2% | Population Membrane Permeable-Phenotype (%) [3]: 2% | Population Mitochondria Different-Phenotype (%) [3]: 7% | Population Mitotic Cells (%) [3]: 80% | Population Normal (%) [3]: 97% | Population Pyknosed Nuclei (%) [3]: 15% | Population Tubulin-Different-Phenotype (%) [3]: 42% | Total Cell Count [3]: 140 | Population Apoptotic (%) [4]: 21% | Population Fragmented Nuclei (%) [4]: 26% | Population Healthy Nuclei (%) [4]: 59% | Population Membrane Permeable-Phenotype (%) [4]: 13% | Population Mitochondria Different-Phenotype (%) [4]: 4% | Population Mitotic Cells (%) [4]: 78% | Population Pyknosed Nuclei (%) [4]: 13% | Population Tubulin-Different-Phenotype (%) [4]: 32% | Total Cell Count [4]: 105 | Population Apoptotic (%) [5]: 54% | Population Fragmented Nuclei (%) [5]: 21% | Population Healthy Nuclei (%) [5]: 61% | Population Hoechst High Intensity Objects (%) [5]: 0% | Population Membrane Permeable-Phenotype (%) [5]: 0% | Population Mitochondria Different-Phenotype (%) [5]: 3% | Population Mitotic Cells (%) [5]: 45% | Population Normal (%) [5]: 99% | Population Pyknosed Nuclei (%) [5]: 16% | Population Tubulin-Different-Phenotype (%) [5]: 13% | Total Cell Count [5]: 134 | Population Apoptotic (%) [6]: 45% | Population Fragmented Nuclei (%) [6]: 25% | Population Healthy Nuclei (%) [6]: 47% | Population Hoechst High Intensity Objects (%) [6]: 5% | Population Membrane Permeable-Phenotype (%) [6]: 8% | Population Mitochondria Different-Phenotype (%) [6]: 8% | Population Mitotic Cells (%) [6]: 54% | Population Normal (%) [6]: 94% | Population Pyknosed Nuclei (%) [6]: 26% | Population Tubulin-Different-Phenotype (%) [6]: 50% | Total Cell Count [6]: 137 | Population Apoptotic (%) [7]: 47% | Population Fragmented Nuclei (%) [7]: 15% | Population Healthy Nuclei (%) [7]: 67% | Population Hoechst High Intensity Objects (%) [7]: 2% | Population Membrane Permeable-Phenotype (%) [7]: 1% | Population Mitochondria Different-Phenotype (%) [7]: 5% | Population Mitotic Cells (%) [7]: 52% | Population Normal (%) [7]: 97% | Population Pyknosed Nuclei (%) [7]: 17% | Population Tubulin-Different-Phenotype (%) [7]: 29% | Total Cell Count [7]: 138 | Population Apoptotic (%) [8]: 23% | Population Fragmented Nuclei (%) [8]: 27% | Population Healthy Nuclei (%) [8]: 59% | Population Hoechst High Intensity Objects (%) [8]: 3% | Population Membrane Permeable-Phenotype (%) [8]: 5% | Population Mitochondria Different-Phenotype (%) [8]: 3% | Population Mitotic Cells (%) [8]: 76% | Population Normal (%) [8]: 96% | Population Pyknosed Nuclei (%) [8]: 12% | Population Tubulin-Different-Phenotype (%) [8]: 33% | Total Cell Count [8]: 105 | Population Apoptotic (%) [9]: 75% | Population Fragmented Nuclei (%) [9]: 15% | Population Healthy Nuclei (%) [9]: 72% | Population Hoechst High Intensity Objects (%) [9]: 5% | Population Membrane Permeable-Phenotype (%) [9]: 2% | Population Mitochondria Different-Phenotype (%) [9]: 3% | Population Mitotic Cells (%) [9]: 25% | Population Normal (%) [9]: 94% | Population Pyknosed Nuclei (%) [9]: 12% | Population Tubulin-Different-Phenotype (%) [9]: 24% | Total Cell Count [9]: 134 | Population Apoptotic (%) [10]: 39% | Population Fragmented Nuclei (%) [10]: 27% | Population Healthy Nuclei (%) [10]: 55% | Population Hoechst High Intensity Objects (%) [10]: 8% | Population Membrane Permeable-Phenotype (%) [10]: 9% | Population Mitochondria Different-Phenotype (%) [10]: 5% | Population Mitotic Cells (%) [10]: 60% | Population Normal (%) [10]: 91% | Population Pyknosed Nuclei (%) [10]: 16% | Population Tubulin-Different-Phenotype (%) [10]: 46% | Total Cell Count [10]: 149 | Population Apoptotic (%) [11]: 80% | Population Fragmented Nuclei (%) [11]: 19% | Population Healthy Nuclei (%) [11]: 70% | Population Hoechst High Intensity Objects (%) [11]: 3% | Population Membrane Permeable-Phenotype (%) [11]: 0% | Population Mitochondria Different-Phenotype (%) [11]: 3% | Population Mitotic Cells (%) [11]: 20% | Population Normal (%) [11]: 96% | Population Pyknosed Nuclei (%) [11]: 10% | Population Tubulin-Different-Phenotype (%) [11]: 34% | Total Cell Count [11]: 147 | Population Apoptotic (%) [12]: 54% | Population Fragmented Nuclei (%) [12]: 34% | Population Healthy Nuclei (%) [12]: 54% | Population Hoechst High Intensity Objects (%) [12]: 4% | Population Membrane Permeable-Phenotype (%) [12]: 3% | Population Mitotic Cells (%) [12]: 45% | Population Normal (%) [12]: 95% | Population Tubulin-Different-Phenotype (%) [12]: 50% | Total Cell Count [12]: 111
